Measured values published in ChEMBL document CHEMBL1154183, “Structure-based optimization of potent and selective inhibitors of the tyrosine kinase erythropoietin producing human hepatocellular carcinoma receptor B4 (EphB4)” (J Med Chem, 2009).

What was measured:
[1] = biological target: T1, Ephrin type-B receptor 4 (Homo sapiens) (UniProt P54760); assay: Inhibition of EphB4 assessed as blockade of synthetic substrate phosphorylation at 10 uM by FRET assay; parameters: scale not given: the % may be the effect or the level left
T1 sequence (whole entry): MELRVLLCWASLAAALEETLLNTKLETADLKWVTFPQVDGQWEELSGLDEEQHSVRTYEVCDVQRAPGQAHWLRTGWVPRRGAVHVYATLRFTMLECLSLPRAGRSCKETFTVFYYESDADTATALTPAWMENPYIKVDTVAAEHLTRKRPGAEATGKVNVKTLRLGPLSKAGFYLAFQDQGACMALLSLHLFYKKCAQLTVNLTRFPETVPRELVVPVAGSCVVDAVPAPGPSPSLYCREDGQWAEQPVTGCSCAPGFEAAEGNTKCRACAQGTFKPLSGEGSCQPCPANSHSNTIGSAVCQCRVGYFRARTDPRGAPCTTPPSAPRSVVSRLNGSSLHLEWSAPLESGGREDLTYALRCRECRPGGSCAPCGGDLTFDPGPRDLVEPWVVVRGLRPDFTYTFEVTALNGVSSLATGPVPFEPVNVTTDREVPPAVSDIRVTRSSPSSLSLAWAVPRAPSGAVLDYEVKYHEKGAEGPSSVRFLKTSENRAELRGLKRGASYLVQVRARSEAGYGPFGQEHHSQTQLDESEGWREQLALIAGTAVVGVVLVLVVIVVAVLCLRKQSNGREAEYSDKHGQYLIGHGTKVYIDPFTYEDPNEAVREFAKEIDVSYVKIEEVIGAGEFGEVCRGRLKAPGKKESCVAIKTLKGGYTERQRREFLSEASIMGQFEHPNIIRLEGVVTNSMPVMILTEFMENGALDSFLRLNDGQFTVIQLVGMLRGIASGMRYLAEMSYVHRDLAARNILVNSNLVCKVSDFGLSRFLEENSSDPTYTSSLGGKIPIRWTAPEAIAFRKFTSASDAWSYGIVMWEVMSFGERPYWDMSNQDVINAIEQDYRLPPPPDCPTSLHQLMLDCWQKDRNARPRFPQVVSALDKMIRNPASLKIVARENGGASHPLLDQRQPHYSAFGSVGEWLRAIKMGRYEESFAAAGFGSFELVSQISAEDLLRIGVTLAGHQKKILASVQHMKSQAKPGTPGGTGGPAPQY
Method in brief: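 Z'-LYTE FRET kinase assay with Tyr 1 peptide substrate. Final EphB4 25 ng/μL, ATP 125 μM (near Km), 30 °C for 2 h. Excitation 400 nm, emission at 445 and 520 nm, read as fluorescence progress curves. Inhibition of substrate phosphorylation was measured.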

[2] = biological target: T2, Ephrin type-B receptor 4 (Homo sapiens, UniProt P54760); assay: Inhibition of EphB4 assessed as blockade of synthetic substrate phosphorylation by FRET assay
T2 sequence (P54760 whole entry): T1 sequence (whole entry)

[3] = biological target: T2, Ephrin type-B receptor 4; assay: Inhibition of EphB4 by [gamma33-P]ATP based assay

| IC50 [2] | SMILES | also measured |
| --- | --- | --- |
|  | COc1ccccc1-n1c(-c2cccc3c2OCO3)cn2c3c(=O)[nH]c(=O)n(C)c3nc12 | Activity [1]: 30% |
| 5.4 µM | COc1ccccc1-n1c(-c2ccc(F)cc2)cn2c3c(=O)[nH]c(=O)[nH]c3nc12 |  |
| > 10 µM | COc1ccccc1-n1c(-c2ccc(F)cc2)cn2c3c(=O)[nH]c(=O)n(Cc4ccccc4)c3nc12 |  |
|  | CCCCn1c(-c2ccc(C)cc2)cn2c3c(=O)[nH]c(=O)n(C)c3nc12 | Activity [1]: 38% |
|  | Cn1c(=O)[nH]c(=O)c2c1nc1n(CCCCO)c(-c3ccc4c(c3)OCO4)cn21 | Activity [1]: 42% |
| 1.2 µM | COc1ccccc1-n1c(-c2cccc(O)c2C)cn2c3c(=O)[nH]c(=O)n(C)c3nc12 |  |
| 0.691 µM | CCCCn1c(-c2cccc(O)c2)cn2c3c(=O)[nH]c(=O)n(C)c3nc12 |  |
|  | CCCCn1c(-c2cccc(OC)c2)cn2c3c(=O)[nH]c(=O)n(C)c3nc12 | Activity [1]: 36% |
|  | Cn1c(=O)[nH]c(=O)c2c1nc1n(CCCCO)c(-c3ccccc3)cn21 | IC50 [3]: 5.68 µM |
| > 20 µM | COc1ccccc1-n1c(-c2ccc([N+](=O)[O-])cc2)cn2c3c(=O)[nH]c(=O)n(C)c3nc12 |  |
| > 10 µM | CCCCn1c(-c2ccc(OC)cc2)cn2c3c(=O)[nH]c(=O)n(C)c3nc12 |  |
| > 10 µM | COc1ccccc1-n1c(-c2cccc(C)c2)cn2c3c(=O)[nH]c(=O)n(C)c3nc12 |  |
| 1.6 µM | CCCCn1c(-c2ccccc2O)cn2c3c(=O)[nH]c(=O)n(C)c3nc12 |  |
| > 20 µM | COc1ccccc1-n1c(-c2ccc(C#N)cc2)cn2c3c(=O)[nH]c(=O)n(C)c3nc12 |  |
|  | COc1ccccc1-n1c(-c2ccccc2O)cn2c3c(=O)[nH]c(=O)n(C)c3nc12 | Activity [1]: 64% |
| 0.368 µM | COc1ccccc1-n1c(-c2cccc(O)c2)cn2c3c(=O)[nH]c(=O)n(C)c3nc12 | IC50 [3]: 0.213 µM |
| > 10 µM | CCCCn1c(-c2ccccc2OC)cn2c3c(=O)[nH]c(=O)n(C)c3nc12 |  |
| > 10 µM | COc1ccccc1-n1c(-c2ccccc2)cn2c3c(=O)[nH]c(=O)n(Cc4ccccc4)c3nc12 |  |
|  | COc1ccccc1-n1c(-c2ccc(O)cc2)cn2c3c(=O)[nH]c(=O)n(C)c3nc12 | Activity [1]: 59% |
|  | CCCCn1c(-c2cccc(C)c2)cn2c3c(=O)[nH]c(=O)n(C)c3nc12 | Activity [1]: 37% |
| > 20 µM | COc1ccccc1-n1c(-c2ccc(C(=O)O)cc2)cn2c3c(=O)[nH]c(=O)n(C)c3nc12 |  |
| > 20 µM | COc1ccccc1-n1c(-c2ccc3c(c2)OCO3)cn2c3c(=O)[nH]c(=O)n(C)c3nc12 |  |
| 0.558 µM | CCCCn1c(-c2ccc(O)cc2)cn2c3c(=O)[nH]c(=O)n(C)c3nc12 |  |
| 0.236 µM | COc1ccccc1-n1c(-c2ccc(O)cc2C)cn2c3c(=O)[nH]c(=O)n(C)c3nc12 |  |
